ChEMBL document CHEMBL2203171, “The use of small molecule probes to study spatially separated stimulus-induced signaling pathways” (Bioorg Med Chem Lett, 2012)
Active and inactive are the calls of the source. The calls are words filed in the database; no cut-off is given here.

What was measured:
[1] = target: T1, Inhibitor of nuclear factor kappa-B kinase subunit beta (Mus musculus) (UniProt O88351); test: Inhibition of IKKbeta in C57BL/6 mouse BMDM cells assessed as inhibition of TNFalpha-induced IkappaBalpha phosphorylation at 25 uM after 5 mins by Western blot analysis; type: cell-based
T1 sequence (whole entry): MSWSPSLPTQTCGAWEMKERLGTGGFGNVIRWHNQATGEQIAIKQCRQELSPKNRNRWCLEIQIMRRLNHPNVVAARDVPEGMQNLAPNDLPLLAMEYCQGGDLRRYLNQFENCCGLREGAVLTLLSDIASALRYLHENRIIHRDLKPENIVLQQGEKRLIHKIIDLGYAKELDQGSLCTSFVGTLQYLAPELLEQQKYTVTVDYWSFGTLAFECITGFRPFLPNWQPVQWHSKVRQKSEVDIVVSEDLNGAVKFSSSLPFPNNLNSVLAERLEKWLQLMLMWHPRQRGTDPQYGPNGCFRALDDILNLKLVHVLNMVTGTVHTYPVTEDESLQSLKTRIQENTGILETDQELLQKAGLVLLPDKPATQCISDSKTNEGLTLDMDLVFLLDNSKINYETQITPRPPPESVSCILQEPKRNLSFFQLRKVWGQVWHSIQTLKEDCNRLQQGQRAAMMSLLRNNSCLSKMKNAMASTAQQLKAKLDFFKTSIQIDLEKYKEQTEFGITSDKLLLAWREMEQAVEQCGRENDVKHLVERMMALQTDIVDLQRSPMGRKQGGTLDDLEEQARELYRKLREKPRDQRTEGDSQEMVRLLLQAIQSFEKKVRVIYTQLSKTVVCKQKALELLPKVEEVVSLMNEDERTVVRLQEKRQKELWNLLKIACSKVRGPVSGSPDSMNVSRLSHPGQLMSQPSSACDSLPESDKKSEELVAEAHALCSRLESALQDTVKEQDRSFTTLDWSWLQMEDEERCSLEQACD
Summary of the method: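 C57BL/6 marrow-derived macrophages were cultured in 70% growth medium/30% L929-conditioned medium and refreshed 12-14 h before stimulation. Stimuli were TNF 40 ng/ml or LPS 100 ng/ml, ± compound at 25 μM from a 200x DMSO stock. Western blots tracked IKK, p38, IκBα and phospho-RelA. Results from three independent experiments were quantitated and normalized.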

[2] = target: T1, Inhibitor of nuclear factor kappa-B kinase subunit beta (Mus musculus); test: Inhibition of IKKbeta in C57BL/6 mouse BMDM cells assessed as inhibition of LPS-induced IkappaBalpha phosphorylation at 50 uM up to 90 mins by Western blot analysis; type: cell-based
[3] = target: T2, Toll-like receptor 3 (Mus musculus) (UniProt Q99MB1); test: Inhibition of TRIF recruitment to TLR3 in C57BL/6 mouse BMDM cells assessed as inhibition of pI:pC-induced IkappaBalpha degradation up to 90 mins by Western blot analysis; type: cell-based
T2 sequence (whole entry): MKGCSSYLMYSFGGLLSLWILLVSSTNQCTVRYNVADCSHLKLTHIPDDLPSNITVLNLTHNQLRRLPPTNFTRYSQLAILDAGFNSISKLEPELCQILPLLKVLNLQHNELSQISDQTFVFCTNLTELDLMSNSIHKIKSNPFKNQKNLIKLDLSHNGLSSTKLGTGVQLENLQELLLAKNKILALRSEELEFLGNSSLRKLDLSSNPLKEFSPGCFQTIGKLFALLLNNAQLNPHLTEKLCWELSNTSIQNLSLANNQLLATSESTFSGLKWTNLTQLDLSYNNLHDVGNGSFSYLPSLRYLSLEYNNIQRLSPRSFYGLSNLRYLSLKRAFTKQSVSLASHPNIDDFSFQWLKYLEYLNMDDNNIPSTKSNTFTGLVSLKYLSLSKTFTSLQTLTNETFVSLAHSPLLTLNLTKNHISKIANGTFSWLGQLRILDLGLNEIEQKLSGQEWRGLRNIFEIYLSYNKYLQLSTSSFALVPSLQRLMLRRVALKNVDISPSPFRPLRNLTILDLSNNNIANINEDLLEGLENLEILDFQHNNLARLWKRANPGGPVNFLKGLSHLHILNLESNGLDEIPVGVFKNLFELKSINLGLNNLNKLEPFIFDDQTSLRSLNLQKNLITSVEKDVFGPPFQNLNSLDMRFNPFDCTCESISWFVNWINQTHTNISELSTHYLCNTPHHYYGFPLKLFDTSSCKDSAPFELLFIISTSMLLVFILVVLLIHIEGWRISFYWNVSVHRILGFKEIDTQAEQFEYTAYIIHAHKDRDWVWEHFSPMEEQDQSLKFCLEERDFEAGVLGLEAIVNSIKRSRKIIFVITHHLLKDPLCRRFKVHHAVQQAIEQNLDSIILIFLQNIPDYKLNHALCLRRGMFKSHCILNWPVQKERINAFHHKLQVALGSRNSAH
Summary of the method: (§1)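 Bone marrow macrophages from C57BL/6 mice, grown in 70% growth medium (DMEM, 10% FBS) plus 30% L929-conditioned medium and given fresh medium 12-14 h before stimulation. Stimuli: IL-1 40 ng/ml, HKSA ~10^8 cfu/ml, pI:pC 50 μg/ml or CpG 10 μg/ml, ± compound at 10 μM (final) added from a 200x DMSO stock. IκBα and p38 profiled by immunoblot. Three independent experiments, quantitated and normalized.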

[4] = target: T3, Interleukin-1 receptor type 1 (Mus musculus) (UniProt P13504); test: Inhibition of MyD88 recruitment to IL-1R in C57BL/6 mouse BMDM cells assessed as inhibition of IL-1-induced IkappaBalpha degradation up to 90 mins by Western blot analysis; type: cell-based; summary of the method: as §1
T3 sequence (whole entry): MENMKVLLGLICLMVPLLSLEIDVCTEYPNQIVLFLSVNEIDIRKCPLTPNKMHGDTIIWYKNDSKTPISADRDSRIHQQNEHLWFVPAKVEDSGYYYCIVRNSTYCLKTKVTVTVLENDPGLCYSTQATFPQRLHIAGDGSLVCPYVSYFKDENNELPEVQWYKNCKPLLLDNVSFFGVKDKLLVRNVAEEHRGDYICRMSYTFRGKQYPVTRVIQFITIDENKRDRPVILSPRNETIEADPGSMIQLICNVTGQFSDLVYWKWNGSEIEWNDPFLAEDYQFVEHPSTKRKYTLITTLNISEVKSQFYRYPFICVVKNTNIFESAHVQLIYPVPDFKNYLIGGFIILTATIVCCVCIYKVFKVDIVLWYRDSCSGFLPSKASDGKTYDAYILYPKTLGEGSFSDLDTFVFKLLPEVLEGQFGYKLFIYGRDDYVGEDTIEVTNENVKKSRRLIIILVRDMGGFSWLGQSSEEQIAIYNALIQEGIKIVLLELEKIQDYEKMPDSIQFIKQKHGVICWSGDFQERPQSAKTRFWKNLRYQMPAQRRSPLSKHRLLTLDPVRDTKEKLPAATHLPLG

[5] = target: T1, Inhibitor of nuclear factor kappa-B kinase subunit beta (Mus musculus); test: Inhibition of IKKebta in C57BL/6 mouse BMDM cells assessed as inhibition of LPS-induced IkappaBalpha phosphorylation at 25 uM by Western blot analysis

Row | inhibition [1] | inhibition of IkappaBalpha phosphorylation (active/not active) [2] | inhibition [3] | inhibition [4] | inhibition [5] | Compound
1 | inactive | inactive | Active | – | – | O=C(CCCCCN1C(=O)CCC1=O)Oc1ccc2cc(C(C(=O)NCc3ccccc3)N(C(=O)Cc3ccc4c(c3)OCO4)C3CC3)ccc2c1 (stereo unspecified)
2 | inactive | Active | Active | Active | Active | O=C(CCCCCN1C(=O)C=CC1=O)Oc1ccc2cc(C(C(=O)NCc3ccccc3)N(C(=O)Cc3ccc4c(c3)OCO4)C3CC3)ccc2c1 (stereo unspecified)
3 | inactive | Active | Active | – | – | O=C(CCCCCCCC(=O)ON1C(=O)CCC1=O)Oc1ccc2cc(C(C(=O)NCc3ccccc3)N(C(=O)Cc3ccc4c(c3)OCO4)C3CC3)ccc2c1 (stereo unspecified)
